Hits are enriched below; roughly 1.8% of the tested compounds scored in any of these assays.
CHRM5 antagonist = human M5 muscarinic receptor antagonists, primary screen, CHO cells, Fluo-8 calcium fluorescence; CHO-hM5 cells, ACh EC80; inhibition, % at 3 µM; hit rate 0.59% among 360,000;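 active means inhibition above a per-plate cutoff, the mean of that plate's test compounds plus 3 SD, cut at about 27% in these data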;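 further: 0% = acetylcholine EC80 with DMSO and 100% = DMSO without agonist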
Target sequence (P08912 whole entry, looked up): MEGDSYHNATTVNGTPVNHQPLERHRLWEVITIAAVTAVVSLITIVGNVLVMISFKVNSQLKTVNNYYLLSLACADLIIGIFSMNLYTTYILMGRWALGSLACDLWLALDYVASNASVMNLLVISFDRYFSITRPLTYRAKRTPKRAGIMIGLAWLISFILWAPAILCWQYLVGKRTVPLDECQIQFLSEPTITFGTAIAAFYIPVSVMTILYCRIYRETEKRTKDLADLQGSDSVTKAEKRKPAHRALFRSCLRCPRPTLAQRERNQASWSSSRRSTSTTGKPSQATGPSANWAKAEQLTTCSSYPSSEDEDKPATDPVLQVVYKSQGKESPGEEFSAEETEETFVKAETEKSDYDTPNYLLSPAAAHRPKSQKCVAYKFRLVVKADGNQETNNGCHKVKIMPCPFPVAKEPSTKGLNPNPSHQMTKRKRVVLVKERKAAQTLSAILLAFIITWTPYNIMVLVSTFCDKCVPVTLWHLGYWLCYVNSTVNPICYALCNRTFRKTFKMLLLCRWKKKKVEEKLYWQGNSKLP
M4 PAM = human M4 muscarinic receptor positive allosteric modulators, primary screen, CHO-K1 cells, Fluo-8 calcium fluorescence | Muscarinic acetylcholine receptor M4 (Homo sapiens), P08173 | CHO-K1 hM4/Gqi5, ACh EC20; 0% = ACh EC20, 100% = maximal ACh | activation, % at 3 µM | hit rate 0.4% among 360,000 | AID 624126, 2012;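 active means activation above its plate's cutoff, the mean activation of sample wells plus 3 SD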
M4 antag = human M4 muscarinic receptor antagonists, primary screen, CHO cells, Fluo-8 calcium fluorescence | Muscarinic acetylcholine receptor M4 (Homo sapiens), P08173 | CHO-hM4 cells, ACh EC80 | inhibition, % at 3 µM | hit rate 0.73% among 360,000;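 active means inhibition above its plate's cutoff, the mean inhibition of sample wells plus 3 SD, cut at about 27% in these data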;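 further: 0% = acetylcholine EC80 with DMSO and 100% = DMSO without agonist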
CHRM5 agonist = human M5 muscarinic receptor agonists, primary screen, CHO-K1 cells, Fluo-8 calcium fluorescence; AID 624037, 2012; activation, % at 3 µM; hit rate 0.19% among 360,000; Muscarinic acetylcholine receptor M5 (Homo sapiens), P08912; CHO-K1 hM5 cells; 0% DMSO wells, 100% maximal acetylcholine response;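 active means activation above the run's mean over test compounds plus 3 SD, cut at about 23% in these data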;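 further: signal is peak over basal fluorescence ratio across the kinetic read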
M5 PAM = human M5 muscarinic receptor positive allosteric modulators, primary screen, CHO-K1 cells, Fluo-8 calcium fluorescence; activation, % at 3 µM; hit rate 0.3% among 360,000; Muscarinic acetylcholine receptor M5 (Homo sapiens), P08912; CHO-K1 hM5, ACh EC20 PAM; 0% = ACh EC20, 100% = ACh EC100;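 active means activation above the run cutoff, the mean activation of all test compounds plus 3 SD, cut at about 18% in these data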
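system = human M5 receptor in CHO-K1 cells | compound = one concentration, 3 µM final (nominal) | schedule = Post-acetylcholine fluorescence recording 140 s | signal = Fluo-8 calcium dye fluorescence, kinetic read | benchmarks = low control EC20 acetylcholine (0%), high control EC100 acetylcholine (100%) | repeats = singlicate, one well per test compound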
M4 ag = human M4 muscarinic receptor agonists, primary screen, CHO-K1 cells, Fluo-8 calcium fluorescence; CHO-K1 hM4/Gqi5; vehicle 0%, full acetylcholine response 100%; activation, % at 3 µM; AID 624127, 2012; hit rate 0.14% among 360,000; Muscarinic acetylcholine receptor M4 (Homo sapiens), P08173;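 active means activation above the run mean over all test wells plus 3 SD, cut at about 32% in these data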;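 further: peak over basal fluorescence ratio per well then scaled between controls; 0% = DMSO wells and 100% = acetylcholine at EC100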
* marks the source's active call; other numbers are inactive results.

SMILES	CHRM5 antagonist	M4 PAM	M4 antag	CHRM5 agonist	M5 PAM	M4 ag
COc1ccc(C(=O)c2sc(Nc3ccccc3)c(C(=O)Nc3ccc(OC)c(OC)c3)c2N)cc1	17	1	-11	-1	-6	2
CCOC(=O)c1csc(-c2ccc(OC)c(OC)c2)n1	12	-1	-10	1	-4	1
NN=C1c2ccccc2C(=O)C1C(=O)C(c1ccccc1)c1ccccc1 (configuration not stated)	38*	-8	22	56*	-24	13
COc1ccc(-c2nc3ncccc3o2)cc1NC(=O)c1ccco1	3	-6	13	-1	1	0
COc1ccc(NC(=O)c2cc(=O)c3ccccc3o2)cc1Cl	21	23*	18	0	12	6
COc1ccc(-c2ccc(C(=O)Nc3cccc(F)c3)c3occc23)c(C)c1	1	-3	5	-2	-6	0
CSc1cccc(NC(=O)Nc2ccc(Cl)cc2)c1	31*	-9	9	8	-15	9
CC1(C(=O)NCc2ccccc2)CSCC(=O)N1Cc1cccc(C(F)(F)F)c1 (configuration not stated)	4	2	-8	1	-4	12
Cc1ccc(NC(=O)CCOc2ccccc2C)cc1C	10	0	-4	-5	-2	0
CCC(c1nnnn1-c1ccc(OC)cc1)N1CCN(C/C=C/c2ccccc2)CC1 (configuration not stated)	14	-5	-18	-7	-17	6
COc1ccc(N2C(=O)c3ccc(C(=O)Nc4ccccc4O)cc3C2=O)cc1	20	4	-5	2	-3	0
NC(=O)c1ccsc1NC(=O)c1cccs1	6	4	-15	-1	-9	1
COc1ccc(OC)c(-c2nnc3n2N=C(c2ccc(OC)c(OCC4CC4)c2)CS3)c1	-3	-9	29*	-12	-14	5
CCN(CC)c1ccc2cc(-c3nc4ccccc4n3C)c(=O)oc2c1	5	1	7	8	-5	20
COc1cc(NC(=O)c2ccc(Cl)cc2Cl)ccc1NC(=O)c1cccs1	7	23	-5	-4	1	1
O=C(C1=C[C@@H](c2ccc(Br)cc2)C[C@@H](OCCCCO)O1)N1CCN(Cc2ccccc2)CC1	7	1	3	-1	-4	4
COc1ccccc1N1CCN(C(=O)c2ccc3noc(-c4ccccc4)c3c2)CC1	4	-1	-23	25*	-13	8
CCCc1ncc(C(O)(c2ccccc2)c2ccc(C)cc2)n1C (configuration not stated)	73*	-19	50*	-9	-19	3
Cc1ccc(S(=O)(=O)N2CCCCCC2)cc1C(=O)Nc1cccnc1	18	-2	8	-5	-3	4
Cc1ccc(C(=O)C2C(=O)c3ccccc3C2=O)cc1	-2	6	-10	1	5	1
CCOc1ccccc1NC(=O)COC(=O)Cc1cccs1	-13	-15	100*	-2	6	-3
COC(=O)c1sc2nc(C)c([N+](=O)[O-])c(C)c2c1N	-7	46*	18	-4	4	16
CCn1c(C)c(C(C)=O)c(N2CCCC2)nc1=S	0	-27	37*	-8	1	0
CCCC(=O)Nc1ccc(-c2nc3ncccc3o2)cc1	-1	-4	-2	5	-1	1
CNC(=O)c1nnsc1S(=O)c1ccc(Cl)cc1 (configuration not stated)	14	-2	28*	8	0	4
SMILES	CHRM5 antagonist	M4 PAM	M4 antag	CHRM5 agonist	M5 PAM	M4 ag
CCOC(=O)CSC(=S)NC(=O)c1ccc(OC)cc1	2	35*	4	3	2	1
CCCOC1CCCN(C(=O)c2cc(Cl)c(Cl)cc2C(=O)O)C1 (configuration not stated)	5	-6	9	25*	-11	3
Cc1c(CCOC(=O)C23CC4(C)CC(C)(CC(C)(C4)C2)C3)sc[n+]1CC(=O)c1ccccc1	16	-12	9	-10	-17	0
COc1ccc(OC)c(-c2csc(NC(=O)Cc3ccccc3OC)n2)c1	3	-5	-21	-6	1	4
O=C(Nc1c(C(=O)C2CC2)oc2ccccc12)c1ccc(Cl)cc1	-5	26*	1	0	10	2
Cc1ccc(O)c([C@H](CCN(C(C)C)C(C)C)c2ccccc2)c1	99*	-19	100*	0	-18	5
CCCC1(c2ccccc2)NC(=O)N(CC(=O)NCc2ccc(OC)cc2)C1=O (configuration not stated)	2	21*	2	-4	-1	2
CC(C)C(C)NC(=O)CN1C(=O)NC2(CCc3ccccc32)C1=O (configuration not stated)	-4	14*	-24	0	5	0
CCn1c(Cl)c(C=O)s/c1=N\S(=O)(=O)c1ccccc1	33*	-35	74*	-9	-18	2
Cc1nn(CC(=O)Nc2ccc(C(=O)N3CCCC3)cc2)c(=O)c2ccccc12	19	10	-8	3	39*	-2
COc1ccc(C(=O)Nc2cc(-c3ccccc3)nn2-c2ccccc2F)cc1	-13	21	-4	-7	25*	-1
Cc1cc(C(=O)Nc2c[nH]c(=O)[nH]c2=O)ccc1[N+](=O)[O-]	0	7	2	1	4	1
COc1ccc(C2CC3(CC(C)(C)NC(SC)=N3)Oc3cc(O)cc(C)c32)cc1 (configuration not stated)	1	-8	-7	5	-8	49*
CN(C)c1ccc(/C=C2\Oc3ccc(C#Cc4cccc(N)c4)cc3C2=O)cc1	33*	-21	14	67*	-27	96*
CCCCN(C1CCS(=O)(=O)C1)S(=O)(=O)c1ccc(OC)c(OC)c1 (configuration not stated)	-3	8	-12	2	3	1
CCC(=O)Nc1cccc(NC(=O)CSc2nnc(C3CC3)n2C)c1	-7	2	-13	4	36*	1
O=C(O)c1cn(Cc2ccccc2)nc1-c1cccnc1	-8	0	-3	-1	10	1

High-throughput results deposited in PubChem by The Scripps Research Institute Molecular Screening Center.
